Consider six compounds from paper PMC4651454 (Journal of virology & antiviral research, 2014).

A word on the EC50: it is the midpoint of the concentration-response curve. The CC50 is the concentration that lowers cell viability or growth by half. Low readings indicate greater toxicity to the cells, high ones lower toxicity to the cells.

The subject of data set [1] is HCV infected Huh7.5.1 cells. In words: RT-qPCR of selected genes in HCV infected cells. The conditions noted are these: 10 μM, over IFN-α treated cells (p=0.032). The format is cell-based, human. A digest of the protocol:
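HCV-infected Huh7.5.1 cells were prepared as for the microarray and treated for 6 or 72 h with 1,25(OH)2D3 (4 or 10 µM) and IFN-α (1 or 10 IU/mL), alone or combined. Cultures were run in triplicate. RNA was reverse-transcribed and measured by TaqMan RT-qPCR in duplicate reactions, normalized to GAPDH. Fold change versus untreated infected culture was calculated by 2^-ΔΔCt. Means with 1 standard deviation were compared by Student t-test.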

The test system of another data set is JC1-Luc2a (infection). In words: JC1-Luc2a infectious virus luciferase assay. Particulars: Hepatitis C virus. The data set is classed as cell-based.
In data set [2] the test system is Huh7.5.1 cells. Put plainly: Microarray gene expression. The data set is classed as cell-based, human. The essentials: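 Huh7.5.1 cells were JC1-Luc2a-transfected or mock-transfected, cultured 4 days, then plated. 1,25(OH)2D3 was added at staggered times to give 6, 12, 24, 72 or 120 h exposures, with RNA harvested at 120 h (day 9). Biotinylated cRNA (250 ng total RNA input; 750 ng hybridized) was run on HumanHT-12 v4 chips, 18-20 h at 58°C, with Cy3 detection. Data were LOESS-normalized and compared against uninfected untreated cells.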

The subject of data set [3] is JC1-Luc2a (electroporation). Put plainly: JC1-Luc2a transfected. The format is cell-based. Particulars: Hepatitis C virus.
Data set [4] concerns BM4-5 FEO (genotype 1b) replicon. In words: Synergy of 1,25. The data set is classed as cell-based, hepatitis C virus.
A further data set in a line: in vitro. The data set is classed as cell-based. Particulars: human, CC50 μM (±S.D).
Data set [5] relates to Huh7.5.1 cells. In words: in vitro. The format is cell-based. Particulars: human, 120 h.
For another data set, the system named is HCV core protein. Put plainly: HCV core protein immunoblot in JC1-Luc2a electroporated Huh7.5.1 cells. The conditions noted are these: 10 μM 1,25(OH)2D3, 10 IU/mL IFN-α, 72 hours, compared to untreated cells. The data set is classed as cell-based, hepatitis C virus. A digest of the protocol: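 Huh7.5.1 cells electroporated with JC1-Luc2a were incubated for 72 h without drug, with 10 µM 1,25(OH)2D3, with 10 IU/mL IFN-α, or with both. Confluent plates were trypsinized, counted and lysed in equal RIPA volumes. Each condition was run in triplicate. Lysates were run on 12% Bis-Tris SDS-PAGE and transferred to nitrocellulose. Core (anti-core, epitope aa 7-50) and β-actin were detected with goat anti-mouse IgG, and band density was quantified.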
(In western blotting, separated proteins are transferred to a membrane and probed.)

Another data set has as its system HCV. The conditions noted are these: ref 23 (Matsumura et al.); cited from earlier work.
Data set [6] has as its system full-length genotype 1b replicon. The conditions noted are these: ref 20 (Yano et al.); cited from earlier work.
Another data set deals with HCV genotype 1 patients. The conditions noted are these: supplemented group, HCV genotype 1, PEG-IFN/RBV; controls 42%, P<0.001; cited from earlier work.

As to `C=C1/C(=C\C=C2/CCC[C@]3(C)[C@@H]([C@H](C)CCCC(C)(C)O)CC[C@@H]23)C[C@@H](O)C[C@@H]1O` [1,25(OH)2D3, 1,25-dihydroxyvitamin D3], the “HIF1a mRNA expression, RT-qPCR” value in data set [1] is on record as “up-regulation”. Further, the EC50 with JC1-Luc2a (infection) (72 h) is 1.19 µM; with JC1-Luc2a (infection) (120 h), 1.07 µM; in data set [3] (72 h), 2.92 µM; in data set [3] (120 h), 2.95 µM; in data set [4] (Hepatitis C virus, GETYPE1B, BM4-5, read-out: EC50 (used for synergy dosing)), 1 µM. Besides, the HIF1a expression entry in the data set on Huh7.5.1 cells [2] (HCV naïve cells) is “strongly up regulated”. Further, in the data set with Huh7.5.1 cells [2] (progressive in vitro exposure), the GPR37 expression entry is “markedly up regulated”. In addition, in the data set on Huh7.5.1 cells [2] (shortly after treatment), the CCL20 gene expression entry is on record as “higher gene expression”. Also, in the data set with Huh7.5.1 cells [2] (uninfected and infected cells), the SLC30A10 expression entry is “increased”. In the data set “in vitro”, the CC50 at 72 h came out at 17.3 µM. The same compound came in with a CC50 in the data set on Huh7.5.1 cells [5] of 22.8 µM. Besides, in the data set on HCV core protein, the “HCV core protein expression by immunoblot” value is recorded as “Mild reduction”.

Take `C=C1CC[C@H](O)C/C1=C/C=C1\CCC[C@]2(C)[C@@H]([C@H](C)CCCC(C)(C)O)CC[C@@H]12` [25(OH) D3]: the “Inhibition of HCV in culture (in words)” value in the data set with HCV is listed as “inhibited HCV in culture”.

For the compound `C=C1CC[C@H](O)C/C1=C/C=C1\CCC[C@]2(C)[C@@H]([C@H](C)/C=C/[C@H](C)C(C)C)CC[C@@H]12` [Vitamin D2], the “EC50, inhibition of HCV RNA replication” value in data set [6] is 1.6 µg/mL. In addition, the half-maximal effective concentration (EC50) was 5.72 µM in the data set on JC1-Luc2a (infection) (72 h), 4.41 µM with JC1-Luc2a (infection) (120 h), 18.6 µM in [3] (72 h) and 21.4 µM in [3] (120 h). Besides, the CC50 at 72 h in “in vitro” was determined as 53.9 µM. This compound showed a CC50 with Huh7.5.1 cells [5] of 41.9 µM.

Turning to `C=C1CC[C@H](O)C/C1=C/C=C1\CCC[C@]2(C)[C@@H]([C@H](C)CCCC(C)C)CC[C@@H]12` [Vitamin D3], the EC50 came out at 3.44 µM in the data set with JC1-Luc2a (infection) (72 h), 2.78 µM in the data set with JC1-Luc2a (infection) (120 h), 13 µM in data set [3] (72 h) and 12.6 µM in data set [3] (120 h). In the data set “in vitro”, this compound registered a CC50 at 72 h of 50.3 µM. The compound also showed a CC50 with Huh7.5.1 cells [5] of 54.9 µM.

With `C=C1CC[C@H](O)C/C1=C/C=C1\CCC[C@]2(C)[C@@H]([C@H](C)/C=C/[C@H](C)C(C)C)CC[C@@H]12` [vitamin D], the SVR rate in the data set with HCV genotype 1 patients was 86%.

For IFN-α, the “EC50 (used for synergy dosing)” value in data set [4] (BM4-5 FEO genotype 1b replicon) was determined as 1 IU/mL. In addition, the “HCV core protein expression by immunoblot” value in the data set with HCV core protein is recorded as “Mild reduction”.
